Data as given in ChEMBL document CHEMBL1138867, “Design, synthesis, potency, and cytoselectivity of anticancer agents derived by parallel synthesis from alpha-aminosuberic acid” (J Med Chem, 2006).

Legend:
[1] = test system: MM96L; assay: Induction of histone H4 acetylation in human MM96L cells; assay type: functional, cell-based
In short: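 MM96L melanoma cells were exposed for 8 h to 0.05, 0.5 or 5 µg/mL compound, with DMSO vehicle and untreated controls. Histones were extracted and resolved by TAU gel electrophoresis to separate non-, mono-, di-, tri- and tetra-acetylated histone H4.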

[2] = test system: NFF; assay: Antiproliferative activity against human NFF cells; assay type: functional, cell-based
In short: (§1)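 Cells cultured in RPMI 1640 with 10% heat-inactivated FCS, 3 mM HEPES, 5% CO2, 37 °C; NFF are primary neonatal foreskin fibroblasts. Cells were seeded at 5 × 10^3/well and left to adhere overnight. They were exposed to compound for 24 h, then the medium was replaced and cells grown a further 72 h. Survival was read by SRB staining at 564 nm, giving IC50.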

[3] = test system: MM96L; assay: Antiproliferative activity against human MM96L cells; assay type: functional, cell-based; in short: as §1
[4] = Antiproliferative activity against human MM229 cells; assay type: functional, cell-based; in short: as §1
[5] = Antiproliferative activity against human MM329 cells; assay type: functional, cell-based; in short: as §1
[6] = Antiproliferative activity against human MM470 cells; assay type: functional, cell-based; in short: as §1
[7] = Antiproliferative activity against human MM604 cells; assay type: functional, cell-based; in short: as §1
[8] = Antiproliferative activity against human Mel RM cells; assay type: functional, cell-based; in short: as §1
[9] = Antiproliferative activity against human Mel FH cells; assay type: functional, cell-based; in short: as §1
[10] = test system: SK-MEL-28; assay: Antiproliferative activity against human SK-Mel-28 cells; assay type: functional, cell-based; in short: as §1
[11] = test system: DO4; assay: Antiproliferative activity against human DO4 cells; assay type: functional, cell-based; in short: as §1
[12] = Antiproliferative activity against human D14 cells; assay type: functional, cell-based; in short: as §1
[13] = Antiproliferative activity against human D11 cells; assay type: functional, cell-based; in short: as §1
[14] = Antiproliferative activity against human D17 cells; assay type: functional, cell-based; in short: as §1
[15] = Antiproliferative activity against human LSP M2 cells; assay type: functional, cell-based; in short: as §1
[16] = Antiproliferative activity against human AF6 cells; assay type: functional, cell-based; in short: as §1
[17] = Antiproliferative activity against human AO7 RM cells; assay type: functional, cell-based; in short: as §1
[18] = test system: A2058; assay: Antiproliferative activity against human A2058 cells; assay type: functional, cell-based; in short: as §1
[19] = test system: HeLa; assay: Antiproliferative activity against human HeLa cells; assay type: functional, cell-based; in short: as §1
[20] = test system: NFF; assay: Selectivity index, IC50 for MM229 over IC50 for NFF cells; assay type: functional, Homo sapiens
In short: (§2)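 Selectivity index: IC50 for normal neonatal foreskin fibroblasts (NFF) relative to IC50 for each cancer line, both from the same survival assay. Cells grown in RPMI 1640 with 10% heat-inactivated FCS at 37 °C and 5% CO2, plated at 5 × 10^3 cells/well and left to adhere overnight. Compound exposure 24 h, then removed and cells regrown 72 h in fresh medium. Fixed with methylated spirits, stained with sulforhodamine B, read at 564 nm.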

[21] = test system: NFF; assay: Selectivity index, IC50 for MM329 over IC50 for NFF cells; assay type: functional, Homo sapiens; in short: as §2
[22] = test system: NFF; assay: Selectivity index, IC50 for MM470 over IC50 for NFF cells; assay type: functional, Homo sapiens; in short: as §2
[23] = test system: NFF; assay: Selectivity index, IC50 for MM604 over IC50 for NFF cells; assay type: functional, Homo sapiens; in short: as §2
[24] = test system: NFF; assay: Selectivity index, IC50 for Mel RM over IC50 for NFF cells; assay type: functional, Homo sapiens; in short: as §2
[25] = test system: NFF; assay: Selectivity index, IC50 for Mel FH over IC50 for NFF cells; assay type: functional, Homo sapiens; in short: as §2
[26] = test system: NFF; assay: Selectivity index, IC50 for DO4 over IC50 for NFF cells; assay type: functional, Homo sapiens
[27] = test system: NFF; assay: Selectivity index, IC50 for D14 over IC50 for NFF cells; assay type: functional, Homo sapiens
[28] = test system: NFF; assay: Selectivity index, IC50 for D11 over IC50 for NFF cells; assay type: functional, Homo sapiens
[29] = test system: NFF; assay: Selectivity index, IC50 for D17 over IC50 for NFF cells; assay type: functional, Homo sapiens
[30] = test system: NFF; assay: Selectivity index, IC50 for LSP M2 over IC50 for NFF cells; assay type: functional, Homo sapiens; in short: as §2
[31] = test system: NFF; assay: Selectivity index, IC50 for AF6 over IC50 for NFF cells; assay type: functional, Homo sapiens
[32] = test system: NFF; assay: Selectivity index, IC50 for AO7 RM over IC50 for NFF cells; assay type: functional, Homo sapiens
[33] = test system: NFF; assay: Selectivity index, IC50 for A2058 over IC50 for NFF cells; assay type: functional, Homo sapiens
[34] = test system: NFF; assay: Selectivity index, IC50 for HeLa over IC50 for NFF cells; assay type: functional, Homo sapiens

IC50 [10]: 60 nM
IC50 [19]: 90 nM
Structure (SMILES): CN(C)c1ccc(C(=O)NC(CCCCCC(=O)NO)C(=O)NCc2ccccc2)cc1 (centres undefined)
Activity [1]: Dose-dependent effect
IC50 [2]: 870 nM
IC50 [3]: 130 nM
IC50 [4]: 600 nM
IC50 [5]: 60 nM
IC50 [6]: 90 nM
IC50 [7]: 10 nM
IC50 [8]: 950 nM
IC50 [9]: 80 nM
IC50 [11]: 120 nM
IC50 [12]: 260 nM
IC50 [13]: 300 nM
IC50 [14]: 60 nM
IC50 [15]: 450 nM
IC50 [16]: 300 nM
IC50 [17]: 180 nM
IC50 [18]: 100 nM
Ratio IC50 [20]: 1.5
Ratio IC50 [21]: 14.5
Ratio IC50 [22]: 9.7
Ratio IC50 [23]: 87
Ratio IC50 [24]: 0.9
Ratio IC50 [25]: 10.9
Ratio IC50 [26]: 7.3
Ratio IC50 [27]: 3.3
Ratio IC50 [28]: 2.9
Ratio IC50 [29]: 14.5
Ratio IC50 [30]: 1.9
Ratio IC50 [31]: 2.9
Ratio IC50 [32]: 4.8
Ratio IC50 [33]: 8.7
Ratio IC50 [34]: 9.7
